Reference: ChEMBL document CHEMBL3217724, “Synthesis and evaluation of a series of benzothiophene acrylonitrile analogs as anticancer agents” (Medchemcomm, 2013)
Active and inactive are the calls of the source. The rule behind the calls is not given here.

Key:
[1] = Growth inhibition of human UACC62 cells; type: functional; conditions: UACC-62
Procedure, shortened: (§1)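 NCI 60-cell-line panel, five-dose screen; GI50 is the molar concentration giving 50% growth inhibition.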

[2] = Growth inhibition of human MOLT4 cells; type: functional; conditions: MOLT-4
Procedure, shortened: (§2)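 NCI 60-human-cancer-cell-line panel, five-dose screen after a preliminary screen. GI50 is the molar concentration giving 50% growth inhibition.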

CCRF-CEM = assay: Growth inhibition of human CCRF-CEM cells; type: functional; procedure, shortened: as §2
SK-MEL-2 = assay: Growth inhibition of human SK-MEL-2 cells; type: functional; procedure, shortened: as §2
COLO 205 = assay: Growth inhibition of human COLO205 cells; type: functional; procedure, shortened: as §2
K562 = assay: Growth inhibition of human K562 cells; type: functional; procedure, shortened: as §2
NCI-H460 = assay: Growth inhibition of human NCI-H460 cells; type: functional; procedure, shortened: as §2
DU-145 = assay: Growth inhibition of human DU145 cells; type: functional; procedure, shortened: as §2
[3] = Growth inhibition of human UO31 cells; type: functional; conditions: UO-31; procedure, shortened: as §1
HL-60(TB) = assay: Growth inhibition of human HL-60(TB) cells; type: functional; procedure, shortened: as §2
[4] = Growth inhibition of human OVCAR3 cells; type: functional; conditions: OVCAR-3; procedure, shortened: as §2
[5] = Growth inhibition of human RXF393 cells; type: functional; conditions: RXF 393; procedure, shortened: as §2
KM12 = assay: Growth inhibition of human KM12 cells; type: functional; procedure, shortened: as §2
NCI-H23 = assay: Growth inhibition of human NCI-H23 cells; type: functional; procedure, shortened: as §2
RPMI-8226 = assay: Growth inhibition of human RPMI8226 cells; type: functional; procedure, shortened: as §2
T47D = assay: Growth inhibition of human T47D cells; type: functional; procedure, shortened: as §1
[6] = Growth inhibition of human UACC257 cells; type: functional; conditions: UACC-257; procedure, shortened: as §1
IGROV-1 = assay: Growth inhibition of human IGROV1 cells; type: functional; procedure, shortened: as §2
SW-620 = assay: Growth inhibition of human SW620 cells; type: functional; procedure, shortened: as §1
786-0 = assay: Growth inhibition of human 786-0 cells; type: functional; procedure, shortened: as §2
[7] = Growth inhibition of human Hs578T cells; type: functional; conditions: Hs-578T; procedure, shortened: as §2
[8] = Growth inhibition of human HCT15 cells; type: functional; conditions: HCT-15; procedure, shortened: as §2
[9] = Growth inhibition of human OVCAR4 cells; type: functional; conditions: OVCAR-4; procedure, shortened: as §2
Malme-3M = assay: Growth inhibition of human MALME-3M cells; type: functional; procedure, shortened: as §2
[10] = Growth inhibition of human NCI-ADR-RES cells; type: functional; procedure, shortened: as §2
SK-MEL-28 = assay: Growth inhibition of human SK-MEL-28 cells; type: functional; procedure, shortened: as §2
NCI-H226 = assay: Growth inhibition of human NCI-H226 cells; type: functional; procedure, shortened: as §2
SN12C = assay: Growth inhibition of human SN12C cells; type: functional; procedure, shortened: as §1
HCT-116 = assay: Growth inhibition of human HCT116 cells; type: functional; procedure, shortened: as §2
[11] = Growth inhibition of human BT549 cells; type: functional; conditions: BT-549; procedure, shortened: as §2
[12] = Growth inhibition of human HOP92 cells; type: functional; conditions: HOP-92; procedure, shortened: as §2
SNB-75 = assay: Growth inhibition of human SNB75 cells; type: functional; procedure, shortened: as §1
NCI-H322M = assay: Growth inhibition of human NCI-H322M cells; type: functional; procedure, shortened: as §2
SNB-19 = assay: Growth inhibition of human SNB19 cells; type: functional; procedure, shortened: as §1
[13] = Growth inhibition of human SF539 cells; type: functional; conditions: SF-539; procedure, shortened: as §2
MDA-MB-468 = assay: Growth inhibition of human MDA-MB-468 cells; type: functional; procedure, shortened: as §2
[14] = Growth inhibition of human OVCAR5 cells; type: functional; conditions: OVCAR-5; procedure, shortened: as §2
SK-MEL-5 = assay: Growth inhibition of human SK-MEL-5 cells; type: functional; procedure, shortened: as §2
U-251 = assay: Growth inhibition of human U251 cells; type: functional; procedure, shortened: as §1
SR = assay: Growth inhibition of human SR cells; type: functional; procedure, shortened: as §1
MDA-MB-435 = assay: Growth inhibition of human MDA-MB-435 cells; type: functional; procedure, shortened: as §2
HT-29 = assay: Growth inhibition of human HT-29 cells; type: functional; procedure, shortened: as §2
CAKI-1 = assay: Growth inhibition of human Caki1 cells; type: functional; procedure, shortened: as §2
[15] = Growth inhibition of human LOXIMVI cells; type: functional; conditions: LOX IMVI; procedure, shortened: as §2
SK-OV-3 = assay: Growth inhibition of human SKOV3 cells; type: functional; procedure, shortened: as §1
TK-10 = assay: Growth inhibition of human TK10 cells; type: functional; procedure, shortened: as §1
A498 = assay: Growth inhibition of human A498 cells; type: functional; procedure, shortened: as §2
MCF7 = assay: Growth inhibition of human MCF7 cells; type: functional; procedure, shortened: as §2
M14 = assay: Growth inhibition of human M14 cells; type: functional; procedure, shortened: as §2
SF-268 = assay: Growth inhibition of human SF268 cells; type: functional; procedure, shortened: as §2
A549 = assay: Growth inhibition of human A549 cells; type: functional; procedure, shortened: as §2
MDA-MB-231 = assay: Growth inhibition of human MDA-MB-231 cells; type: functional; procedure, shortened: as §2
[16] = Growth inhibition of human HCC2998 cells; type: functional; conditions: HCC 2998; procedure, shortened: as §2
PC-3 [17] = assay: Growth inhibition of human PC3 cells; type: functional; procedure, shortened: as §2
[18] = Growth inhibition of human OVCAR8 cells; type: functional; conditions: OVCAR-8; procedure, shortened: as §2
HOP-62 = assay: Growth inhibition of human HOP62 cells; type: functional; procedure, shortened: as §2
ACHN = assay: Growth inhibition of human ACHN cells; type: functional; procedure, shortened: as §2
PC-3 [19] = assay: Resistance factor, ratio of GI50 for P-gp expressing docetaxel-resistant human PC3 cells to GI50 for human PC3 cells; type: functional
Procedure, shortened: (§3)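 PC3 prostate cancer cells and docetaxel-resistant PC3-DR cells were exposed to drug for 72 hours in 96-well format. Viability was read with AlamarBlue dye and GI50 derived. Resistance is the GI50 in PC3-DR over the GI50 in parental PC3.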

[20] = Growth inhibition of P-gp expressing human NCI-ADR-RES cells by Alamar Blue assay; type: functional
Procedure, shortened: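 72-h cytotoxicity in 96-well plates with AlamarBlue viability dye, giving GI50. Line 1 uses docetaxel-resistant PC3 prostate cells (PC3-DR), and line 2 uses NCI/ADR-Res ovarian cells. P-gp expression in both was confirmed by Western blot, with β-actin as the loading control.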

LLC-PK1 [21] = assay: Growth inhibition of pig LLC-PK1 cells expressing MDR1 by Alamar Blue assay; type: functional; conditions: Sus scrofa
Procedure, shortened: (§4)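 Porcine epithelial L-MDR1 (P-gp expressing) cells and their non-expressing parent line were exposed to compound for 72 h. Viability was read with AlamarBlue dye and GI50 derived. P-gp expression was verified by Western blot with β-actin as loading control. The resistance ratio compares GI50 in MDR1 versus parent cells.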

PC-3 [22] = assay: Induction of beta tubulin stabilization in human PC3 cells at 10 nM after 24 hrs by DAPI-staining based immunofluorescence assay; type: cell-based
Procedure, shortened: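 PC3 cells were treated for 24 hours with the test agent at 1, 10 or 100 nM, or with 10 nM docetaxel or vinblastine as stabilizing and destabilizing references. Cells were immunostained for beta-tubulin (green) with DAPI nuclear counterstain (blue) and the microtubule staining pattern imaged.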

PC-3 [23] = assay: cells; conditions: Homo sapiens, PC-3, 72 h
OVCAR-8 = assay: Resistance factor, ratio of GI50 for P-gp expressing NCI-ADR-RES cells to GI50 for human OVCAR8 cells; type: functional
Procedure, shortened: (§5)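 Cell viability was read with AlamarBlue dye in 96-well format and GI50 values derived, to assess P-gp effects. Cells were P-gp-expressing NCI/ADR-Res ovarian cancer cells and L-MDR1 porcine epithelial cells, each with its non-expressing parent line. P-gp expression was confirmed by Western blot with β-actin as loading control. Resistance is the GI50 in the P-gp line over the GI50 in the parent line.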

PC-3 [24] = assay: Growth inhibition of human PC3 cells after 72 hrs by Alamar Blue assay; type: functional; conditions: PC-3, 72 h; procedure, shortened: as §3
LLC-PK1 [25] = assay: Resistance factor, ratio of GI50 for pig LLC-PK1 cells expressing MDR1 to GI50 for pig LLC-PK1 cells; design: species or system Sus scrofa; procedure, shortened: as §4
[26] = Growth inhibition of human OVCAR8 cells by Alamar Blue assay; type: functional; conditions: OVCAR-8; procedure, shortened: as §5
[27] = Growth inhibition of pig LLC-PK1 cells by Alamar Blue assay; type: cell-based, Sus scrofa; procedure, shortened: as §5

COc1cc(/C(C#N)=C\c2cc3ccccc3s2)cc(OC)c1OC
GI50 [1]: < 10 nM | GI50 [2]: < 10 nM | GI50 (CCRF-CEM): < 10 nM | GI50 (SK-MEL-2): < 10 nM | GI50 (COLO 205): < 10 nM | GI50 (K562): < 10 nM | GI50 (NCI-H460): < 10 nM | GI50 (DU-145): < 10 nM | GI50 [3]: < 10 nM | GI50 (HL-60(TB)): < 10 nM | GI50 [4]: < 10 nM | GI50 [5]: < 10 nM | GI50 (KM12): < 10 nM | GI50 (NCI-H23): < 10 nM | GI50 (RPMI-8226): < 10 nM | GI50 (T47D): > 100 nM | GI50 [6]: > 100 nM | GI50 (IGROV-1): < 10 nM | GI50 (SW-620): < 10 nM | GI50 (786-0): < 10 nM | GI50 [7]: < 10 nM | GI50 [8]: < 10 nM | GI50 [9]: < 10 nM | GI50 (Malme-3M): < 10 nM | GI50 [10]: < 10 nM | GI50 (SK-MEL-28): < 10 nM | GI50 (NCI-H226): 17.9 nM | GI50 (SN12C): < 10 nM | GI50 (HCT-116): < 10 nM | GI50 [11]: < 10 nM | GI50 [12]: < 10 nM | GI50 (SNB-75): < 10 nM | GI50 (NCI-H322M): 18.3 nM | GI50 (SNB-19): 39.1 nM | GI50 [13]: < 10 nM | GI50 (MDA-MB-468): < 10 nM | GI50 [14]: < 10 nM | GI50 (SK-MEL-5): < 10 nM | GI50 (U-251): < 10 nM | GI50 (SR): < 10 nM | GI50 (MDA-MB-435): < 10 nM | GI50 (HT-29): < 10 nM | GI50 (CAKI-1): 37.8 nM | GI50 [15]: < 10 nM | GI50 (SK-OV-3): < 10 nM | GI50 (TK-10): > 100 nM | GI50 (A498): < 10 nM | GI50 (MCF7): < 10 nM | GI50 (M14): < 10 nM | GI50 (SF-268): < 10 nM | GI50 (A549): < 10 nM | GI50 (MDA-MB-231): < 10 nM | GI50 [16]: 19.2 nM | GI50 (PC-3 [17]): < 10 nM | GI50 [18]: < 10 nM | GI50 (HOP-62): < 10 nM | GI50 (ACHN): < 10 nM

CC(=O)O[C@@]12CO[C@@H]1C[C@H](O)[C@@]1(C)C(=O)[C@H](O)C3=C(C)[C@@H](OC(=O)[C@H](O)[C@@H](NC(=O)OC(C)(C)C)c4ccccc4)C[C@@](O)([C@@H](OC(=O)c4ccccc4)[C@H]21)C3(C)C.O.O.O [DOCETAXEL]
RatioGI50 (PC-3 [19]): 22 | GI50 [20]: 196 nM | GI50 (LLC-PK1 [21]): 107 nM | Activity (PC-3 [22]): Active | GI50 (PC-3 [23]): 54 nM | RatioGI50 (OVCAR-8): 392 | GI50 (PC-3 [24]): 2.5 nM | RatioGI50 (LLC-PK1 [25]): 627 | GI50 [26]: 0.5 nM | GI50 [27]: 0.17 nM
